# Source: PubChem BioAssay (several laboratories)
# Insulin prom inh: TRM-6 insulin promoter activity inhibition; TRM-6 cells (human fetal islet line), insulin promoter-eGFP reporter, imaging; reporter expression induced with tamoxifen; inhibition, % at 2 µM; actives 0.9% (n = 130,000);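 active = inhibition above the mean plus 3 SD, with well images judged a real hit on visual review, cut at about 60% in these data, passing the limit was not always enough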
# RAM network inh: yeast RAM network inhibition | S. cerevisiae dse1pr::URA3 reporter, 5-FOA growth OD615, 2 d; analog-sensitive cbk1-as2 kinase mutant strain | inhibition, % at 50 µM | actives 1.8% (n = 190,000);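 active = inhibition above a set limit, 3 SD over mean compound inhibition, cut at about 8.4% in these data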;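 also: 0% = DMSO-only wells with no growth and 100% = 10 µM 1-NA-PP1 full growth; inhibition rescues growth on 5-FOA so higher OD means more RAM inhibition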
# Yeast life ext: yeast lifespan extension; S. cerevisiae growth with nicotinamide, OD615; deaD strain in restrictive glucose medium; inhibition of the nicotinamide effect, % at 10 µM; actives 0.68% (n = 130,000);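 active = inhibition above a set limit, placed 3 SD over the median of all compounds, cut at about 26% in these data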;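 also: 0% = nicotinamide-treated wells and 100% = cells grown without nicotinamide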
#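 Assay system: DeaD-strain S. cerevisiae. Medium: CSMM-D glucose medium, restrictive. Reagent: nicotinamide, 1.5 mM, co-present with compound. Compound: 10 µM single point, 0.25% DMSO. Schedule: culture preincubation 4 h, compound exposure 48 h, both 30 °C. Detection: absorbance at 615 nm.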
# Efa HMGR inh: inhibitors of class II HMG-CoA reductase from Enterococcus faecalis; AID 1066; actives 0.41% (n = 190,000); purified E. faecalis HMGR, NADPH absorbance 340 nm kinetic; inhibition, % at 10 µM;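 active = inhibition above a set limit, the median over all tested compounds plus 3 SD, cut at about 9.5% in these data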;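 also: enzyme runs in reverse so mevalonate oxidation gives rising NADPH absorbance; 0% = complete reaction with DMSO and 100% = background rate lacking mevalonate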
# BB579 growth dn: yeast BB579 growth reduction in restrictive medium | S. cerevisiae BB579 growth, OD615, 48 h | AID 804 | inhibition, % at 10 µM | actives 0.51% (n = 140,000);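 active = inhibition above a set limit, 3 SD over the mean compound inhibition, cut at about 44% in these data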
#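 Material: Saccharomyces cerevisiae DeaD strain BB579, replicative lifespan model yeast; buffer or medium: CSMM-D restrictive synthetic medium containing dextrose (glucose); compound: 10 µM single dose, DMSO 0.25%; timing: 48 h compound exposure at 30 °C after 4 h preincubation; signal: turbidity as optical density at 615 nm; benchmarks: positive control amphotericin B 10 µg/mL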
# The depositor's hits bear a star; ? = inconclusive; / = no result shown. Sampled rows, rich in hits. Any-hit rate of the full collection: about 3.7%.
SMILES,Insulin prom inh,RAM network inh,Yeast life ext,Efa HMGR inh,BB579 growth dn
CCC(=O)Nc1ccccc1C(=O)OCC(=O)c1ccc2ccccc2c1,26.7,10.2*,-9.6,1.9,-68.9
CC(NC(=O)/C(=C/c1ccc(OC(F)F)cc1)c1ccccc1)c1ccccc1 (stereo not given),/,9.6*,17.3,0.2,-15.4
CCOC(=O)c1c(NC(=O)CN2C(=O)NC3(CCC(CC)CC3)C2=O)sc(C)c1-c1ccc(C)cc1 (stereo not given),32.4,5.7,4.7,-6.4,-20.9
CC(=O)[C@@]1(O)CC[C@H]2[C@@H]3CCC4=CC(=O)CC[C@]4(C)[C@H]3CC[C@@]21C,-95.2,-0.3,15.5,12.0*,-42.9
Cc1cc(C)n(CC(O)COc2ccccc2C)n1 (stereo not given),/,0.9,/,11.5*,/
COCCCNC(=O)c1c(N)n(/N=C/c2cccnc2)c2nc3ccccc3nc12,-12.5,10.8*,-18.7,-3.9,-35.7
CCOCCCNC(=S)N(Cc1ccco1)Cc1cc2cc3c(cc2[nH]c1=O)OCCO3,0.0,2.2,/,-3.7,/
O=C(Nc1ccccc1)Nc1ccc2ocnc2c1,-41.7,-0.3,/,17.7*,/
C/C(=C\C(=O)C(F)(F)F)Nc1ccc(C(F)(F)F)cc1,40.6,2.3,-21.6,-1.3,-28.7
CCCCOC(=O)c1ccc(NC(=O)CSC2=Nc3ccccc3C3CC=NN23)cc1 (stereo not given),/,8.4*,-12.4,-0.5,-21.3
Cc1ccc2c(c1)Cc1nc3ccccc3nc1-2,0.0,0.7,/,1.1,/
CCOC(=O)c1nn(-c2ccccc2)c2nnc(Cc3ccccc3)c(=O)n12,7.7,0.9,31.6*,-5.3,-13.1
C=CCc1cccc2cc(C(=O)Nc3ccc(S(=O)(=O)Nc4nnc(CC)s4)cc3)c(=O)oc12,/,4.7,-0.3,1.5,-39.3
CCOC(=O)c1c(NC(=O)C2C3C=CC(C3)C2C(=O)O)sc2c1CCC(CC)C2 (stereo not given),26.7,1.4,42.5*,-3.4,-14.6
CCCCOC(=O)c1nc[nH]c1C(=O)OCCCC,?,0.4,/,18.9*,/
O=C(NCCCO)c1ccc(CSc2nc3ccccc3[nH]2)cc1,/,4.7,/,13.2*,/
COc1ccc(CCNC(=S)NC2CCN(Cc3ccccc3)CC2)cc1,18.5,0.9,/,-2.5,/
Cc1cc(C)n(-c2ccc(Cl)c(C(=O)O)c2)n1,-23.8,1.2,/,-0.2,/
COC(=O)c1ccccc1NC(=O)c1ccc(Cn2cc(Cl)cn2)o1,-59.0,3.8,-9.4,-1.9,-37.1
Cc1[nH]c2ccccc2c1CN1CCC(Cc2ccccc2)CC1,-20.0,-0.1,/,-1.1,/
COC(=O)c1ccccc1-n1cccc1C(=O)NP(=O)(N1CCOCC1)N1CCOCC1,35.0,1.3,/,-5.8,/
CCCn1nnc(NC(=O)c2cc(Br)ccc2OC)n1,83.9*,-1.6,-16.4,-4.3,-12.3
CC1CCCC2(C1)NC(=S)N(c1ccccc1)N2 (stereo not given),40.0,-1.6,-32.1,2.4,87.1*
O=C(Nc1ccccc1N1CCN(C(=O)c2ccccc2)CC1)c1cc2ccccc2o1,-181.2,8.5*,4.5,-0.5,-32.2
CCOC(=O)c1cnc(SC2CC(=O)N(c3cccc(OC)c3)C2=O)nc1N (stereo not given),/,10.1*,3.4,-1.2,-18.3
SMILES,Insulin prom inh,RAM network inh,Yeast life ext,Efa HMGR inh,BB579 growth dn
O=C(Nc1cccc(F)c1)c1cc(S(=O)(=O)NCCC2=CCCCC2)ccc1F,/,10.9*,1.5,-4.7,-42.2
COc1ccc(/C=C/C(=O)c2ccccc2)cc1COc1ccccc1F,43.3,10.0*,2.2,-8.3,-35.3
O=C(O)c1cnc(-c2ccccc2)nc1Oc1ccc(Cl)cc1,/,2.7,/,-5.1,/
COc1ccc(C(=O)Nc2cc(C)nn2-c2nc3ccccc3[nH]2)c(OC)c1,14.3,3.1,/,-2.6,/
Cc1ccc(N=Cc2c(C)[nH]n(-c3nc4ccccc4[nH]3)c2=O)cc1,3.3,4.0,3.3,-1.2,1.1
CCc1nc(SCC(=O)Nc2nnc(CC(C)C)s2)n[nH]1,/,0.7,/,-2.9,/
CCc1ccc(/C=C2/C(=O)N(CC)C(=S)N2C)s1,69.2*,2.5,4.1,-4.9,-36.4
CCOc1ncccc1C(=O)OCC(=O)N(CC(C)C)C1CCS(=O)(=O)C1 (stereo not given),-42.9,0.7,/,2.4,/
CCOc1ccccc1-c1nnc(SCC(=O)Nc2ccccc2)o1,-6.2,10.0*,-18.3,3.6,-38.0
C[C@]12CCC(=O)C=C1CC[C@@H]1[C@@H]2C(=O)C[C@@]2(C)[C@H]1CC[C@]2(O)C(=O)CO,13.0,0.8,0.4,-0.5,-5.7
CCOC(=O)c1sc2nc(C)n(N)c(=O)c2c1C,40.0,0.9,/,-1.1,/
